An excerpt weighted towards active compounds, which were near 2.2% of everything screened.
Redox H2O2 prof = compounds producing H2O2 with reducing agent – biochemical, NIH compound library profiling, artefact control for MLSCN library redox annotation, primary screen. 200,000 compounds, 0.03% hits. activation, % at 10 µM. DTT-dependent redox cycling H2O2, phenol red/HRP absorbance; 100% = 100 µM peroxide control, 0% = buffer;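 active means activation of at least 50% relative to the plate's high and low controls in the primary single-dose screen; inactive means activation below 50%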;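 further: compound incubated with DTT at 0.8 mM final as the reducing agent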
p97 inhibitor = human p97 ATPase inhibition; recombinant p97 ATPase, Kinase-Glo ATP luminescence, 3 h; inhibition, % at 8 µM; 220,000 compounds, 0.42% hits; AID 1481; in the data active means inhibition above about 15%;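 further: 0% = DMSO vehicle and 100% = wells lacking enzyme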
Wee1 stabilizer = blocks degradation of human Wee1 kinase. P30291. HeLa Luc-Wee1K328M stability, luciferase luminescence; 100% = proteasome inhibitor MG132 effect. reporter increase, % at 5 µM. 220,000 compounds, 1.2% hits;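 active means activation above the mean of all tested compounds plus 3 SD, set per screening run, cut at about 8.8% in these data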;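 further: cells exposed to compound for 20 h before luminescence read; 0% = DMSO alone and 100% = MG132 at 30 µM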
Arbovirus anti = antivirals against arbovirus infection. arbovirus infection cell-based antiviral screen. inhibition, % at 10 µM. 200,000 compounds, 0.37% hits. AID 1251; in the data active means inhibition above about 30%
PKD1 kinase inh = inhibitors of human PKD1 kinase; 200,000 compounds, 0.056% hits; PKD1 kinase fluorescence polarization assay; AID 797; inhibition, % (no concentration beside the values); in the data active means inhibition above about 50%
RBBP9 inh = human RBBP9 hydrolase inhibition. O75884. AID 1515. 220,000 compounds, 0.2% hits. inhibition, % at 7.94 µM. recombinant RBBP9, FP-Rh probe fluorescence polarization;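 active means inhibition above the campaign mean of all tested compounds plus 3 SD, cut at about 14% in these data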;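 further: plate controls were DMSO wells with RBBP9 for no effect and wells lacking RBBP9 protein for full effect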
Target sequence (O75884 whole entry, looked up): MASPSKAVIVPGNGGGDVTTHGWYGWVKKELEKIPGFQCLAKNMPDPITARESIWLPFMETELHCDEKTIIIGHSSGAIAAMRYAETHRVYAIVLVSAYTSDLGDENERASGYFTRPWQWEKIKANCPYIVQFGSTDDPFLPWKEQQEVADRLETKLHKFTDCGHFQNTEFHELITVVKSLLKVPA
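System: RBBP9 protein / Buffer or medium: Tris/NaCl buffer pH 8.0 with 0.1% Pluronic / Probe or stimulus: Serine-hydrolase probe FP-Rh, 375 nM pre-mixing / Dosing: 7.94 µM single dose, 0.794% DMSO / Times: enzyme-compound preincubation 30 min, then probe labeling 45 min, 25 °C / Technique: fluorescence polarization (mP), excitation 525 nm, emission 598 nm / Replication: singlicate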
p97 confirm = human p97 ATPase inhibition, confirmation. shares compounds with p97 inhibitor. recombinant p97 ATPase, Kinase-Glo ATP luminescence. inhibition, % at 8 µM. 760 compounds, 44% hits. AID 1517;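 active means percent inhibition of p97 ATPase above a set limit, the primary screen's mean plus 3 SD, cut at about 15% in these data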;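 further: 0% = DMSO wells and 100% = wells lacking p97 protein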
* hit, by the source's call; . = not tested or not shown.

SMILES	Redox H2O2 prof	p97 inhibitor	Wee1 stabilizer	Arbovirus anti	PKD1 kinase inh	RBBP9 inh	p97 confirm
Cc1ccc2c(c1)C(CCN)C(=O)N2Cc1ccccc1 (stereo unspecified)	0.3	-2.5	-0.5	-12.4	-2.6	-1.9	.
c1ccc(Cn2nnc3c(N4CCCCCC4)ncnc32)cc1	-0.1	19.7*	1.0	-12.5	-14.3	-3.9	0.8
CC1(C(=O)NCc2ccc(Cl)c(Cl)c2)Oc2ccccc2NC1=O (stereo unspecified)	-0.8	-4.4	-0.8	6.4	2.0	-4.4	.
O=C(Cn1ccc([N+](=O)[O-])n1)N1CCCCC1	0.0	4.6	1.7	1.5	-10.1	5.0	.
CC(C)c1ccc(NC(=O)C(c2ccccc2)N2CC(=O)Nc3ccccc32)cc1 (stereo unspecified)	2.4	15.5*	0.8	-10.5	8.7	-4.6	5.9
O=c1cc(CCl)[nH]c2nc3ccccc3n12	.	38.3*	3.8	.	.	-3.6	38.2*
CCOC(=O)c1c(CSC(=N)N)n(-c2ccccc2)c2cc(Br)c(OC(C)=O)cc12	.	4.5	-0.7	.	.	-6.0	.
Cc1cc(C(=O)Nc2sc3c(c2C#N)CCC3)no1	0.8	0.9	-0.7	-21.1	1.6	3.7	.
COc1ccc(/C=C2\CCC/C(=C\C=N\N(C)C)C2=O)cc1	-1.2	-1.1	0.8	-0.1	1.3	-9.9	.
C#CCOCCOCCOCCNc1nc(N2CCN(C(=O)C(Cc3ccc(O)cc3)n3cc(C(N)CC(C)C)nn3)CC2)nc(N2CCN(C(=O)C(Cc3cc4ccccc4[nH]3)n3cc(C(N)Cc4ccc(O)cc4)nn3)CC2)n1 (stereo unspecified)	-0.6	18.9*	1.7	-7.6	6.7	3.5	19.8*
Nc1nc(N2CCOCC2)n[nH]1	10.2	17.2*	-1.3	1.0	3.3	-6.2	3.7
COc1ccc(NC2=C(Cl)C(=O)N(c3ccccc3)C2=O)c(OC)c1	-0.3	24.8*	-1.1	0.6	-3.0	-5.3	7.1
CCc1ccc(C2=Nn3c(nnc3-c3cccs3)SC2)cc1	-0.4	18.8*	-0.6	1.7	-0.6	-2.0	4.2
COc1ccc2cc(C#N)c(SCC(=O)N3CC(=O)Nc4ccccc43)nc2c1	.	15.3*	-1.6	.	.	5.1	8.1
Cc1ccc(S(=O)(=O)CCC(=O)OCC(=O)Nc2cc(C)on2)cc1	0.2	3.9	-2.8	10.1	8.4	1.4	.
COc1ccccc1NC1=C(Cl)C(=O)N(c2ccccc2)C1=O	1.1	17.4*	-1.7	-0.8	-7.2	-6.5	27.1*
CC(C)(C)c1cc(=O)n(-c2ccccc2)[nH]1	-0.7	34.4*	3.7	-4.2	1.1	-2.9	7.3
COc1ccccc1-c1nnc(NC(=O)C(C)SC2=NCCS2)s1 (stereo unspecified)	-1.2	17.2*	-3.2	-5.6	4.6	-14.0	19.6*
O=C(NCCCN1CCOCC1)c1ccc(Br)s1	0.7	2.1	0.2	0.6	-5.0	-1.4	.
CCN1c2ccccc2-c2nc3ccccc3n2C1c1cccs1 (stereo unspecified)	-0.4	-6.2	-0.8	1.4	-9.5	-9.1	.
Cc1ccc(NS(=O)(=O)c2ccc(Br)s2)cc1S(=O)(=O)N1CCOCC1	-0.1	0.0	1.3	8.4	10.4	-1.9	.
O=C1NN(c2ccc(Cl)c(Cl)c2)C(=O)/C1=C/c1cccc(OC(=O)c2cccs2)c1	1.6	19.2*	1.7	-24.7	-9.8	0.3	7.1
Cn1cc(C(=O)CCl)c2ccccc21	-0.6	40.4*	-1.5	-38.4	-1.2	-8.9	46.6*
O=C1/C(=C/c2cccs2)SC(=S)N1NS(=O)(=O)c1ccccc1	.	-0.9	5.2	.	.	-9.1	.
Cc1sc2nc(CSc3ccc([N+](=O)[O-])c(C(F)(F)F)c3)[nH]c(=O)c2c1C	-0.2	-0.2	4.9	-13.0	-5.0	-5.2	.
SMILES	Redox H2O2 prof	p97 inhibitor	Wee1 stabilizer	Arbovirus anti	PKD1 kinase inh	RBBP9 inh	p97 confirm
O=C(O)c1cccc(NN=C2c3ccccc3-c3ccccc32)c1	0.6	37.9*	-1.6	69.4*	-5.3	3.0	45.3*
CSc1nsc2nc(=O)c(/C=C3\C(C)=Nc4ccccc43)c(N)n12	-2.0	21.0*	0.3	31.8*	-2.7	-5.5	38.2*
Cn1nc(-c2ccccn2)nc2c(=O)n(C)c(=O)nc1-2	.	34.0*	-5.3	.	.	-4.1	33.3*
O=C1C2=C(CCCC2)C(=O)N1c1cccc(OCCBr)c1	-0.2	-2.6	1.6	3.8	-8.9	-9.5	.
Cc1[nH]c2ccccc2c1/C=N/Nc1cccc(C(=O)O)c1	.	18.5*	1.8	.	.	-3.6	19.1*
COC(=O)Cc1nc(Nc2ccccc2)sc1C	.	20.3*	-1.6	.	.	-3.7	5.2
NC(=O)C(=CNc1nc(-c2ccc(Cl)c(Cl)c2)cs1)C(N)=O	.	26.4*	5.0	.	.	6.3	18.9*
c1cncc(-c2nc(NCc3ccc4c(c3)OCO4)c3ccccc3n2)c1	.	17.3*	-2.5	.	.	-12.5	20.6*
C#CCOCCOCCOCCNc1nc(N2CCN(C(=O)[C@H]([C@@H](C)CC)n3cc([C@@H](N)Cc4ccc(O)cc4)nn3)CC2)nc(N2CCN(C(=O)[C@H]([C@@H](C)CC)n3cc([C@@H](N)CC(C)C)nn3)CC2)n1	0.4	18.4*	-0.7	-2.0	9.9	5.2	9.5
Cc1ccc(/C=N/OC(=O)c2nn(C)cc2Cl)cc1	-0.5	-2.8	0.0	-0.3	-7.4	-2.2	.
CCOC(=O)c1[nH]c2ccc(Br)cc2c1NC(=O)CCN1CCCC(C)C1 (stereo unspecified)	0.8	16.5*	-1.3	3.9	-10.2	-4.3	-1.4
CC(=O)CSc1cc(-c2ccccc2)nc2ncnn12	.	6.0	-0.9	.	.	-10.5	.
COc1ccc(C)cc1Cn1c(S(C)(=O)=O)nc2ccccc21	1.1	-1.6	-2.8	-3.2	4.3	1.3	.
O=C(COc1cccc(-n2cnnn2)c1)Nc1ccccc1	0.4	-4.6	1.4	1.2	0.1	-6.7	.
CCN(Cc1ccccc1)C(=O)c1nn(-c2ccc(OC)cc2)c(=O)c2c1c1ccccc1n2C	-0.1	2.7	-0.1	-19.3	-1.6	-7.0	.
O=C(N/N=C/c1coc2ccccc2c1=O)c1cc(O)cc(O)c1	0.1	30.4*	0.5	3.2	1.0	-29.6	32.9*
c1ccc2c(-c3cn4ccccc4n3)c[nH]c2c1	-0.1	3.6	1.4	-5.3	1.0	-5.6	.
CSc1c(CC(=O)NCCO)n(C)c2ccccc12	2.9	17.0*	-2.1	-2.0	-4.7	-5.5	0.2
CC1CCN(C(=O)Cn2cc3c(n2)CCCC3)CC1	-0.2	4.5	-0.9	6.5	1.1	-6.4	.

Assay outcomes as filed in PubChem BioAssay.
